Reference: ChEMBL document CHEMBL1125068, “Structure-based, C2 symmetric inhibitors of HIV protease” (J Med Chem, 1990)

Assays:
[1] = biological target: T1, Human immunodeficiency virus type 1 protease (Human immunodeficiency virus 1, UniProt Q72874); test: Inhibitory activity against recombinant HIV-1 Protease
H9 [2] = test: In vitro inhibitory cytopathic effect against HIV-1 in H9 cells; format: functional; conditions: Homo sapiens, H9, read-out: TC50
MT4 [3] = test: In vitro inhibitory cytopathic effect against HIV-1 in MT-4 cells; format: functional; conditions: Homo sapiens, MT4, read-out: TC50
Summary of the method: (§1)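 MT4 cells (1 × 10⁴) were infected with 10 TCID₅₀ HIV-1 3B for 2 h, washed, and grown at 37 °C in inhibitor-containing medium. Viral cytopathic effect and compound toxicity were both scored on day 5 by MTT uptake. IC₅₀ and TC₅₀ came from this read-out.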

[4] = biological target: T1, Human immunodeficiency virus type 1 protease; test: Inhibitory activity against recombinant HIV-1 protease.
H9 [5] = test: In vitro inhibitory activity against HIV-1 in H9 cells; format: functional, cell-based; conditions: Homo sapiens
Summary of the method: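 H9 cells (2 × 10⁴) were infected with 100 TCID₅₀ HIV-1 3B for 2 h, washed, then cultured at 37 °C with inhibitor. Viral replication was read as p24 antigen by ELISA on days 7 and 10, and IC₅₀ was taken from the dose-response. Viability of uninfected cultures was checked by trypan blue exclusion.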

MT4 [6] = test: In vitro inhibitory activity against HIV-1 in MT-4 cells; format: functional, cell-based; conditions: Homo sapiens; summary of the method: as §1

CC(C)[C@H](NC(=O)OCc1ccccc1)C(=O)N[C@@H](Cc1ccccc1)[C@@H](O)[C@H](Cc1ccccc1)NC(=O)[C@H](NC(=O)OCc1ccccc1)C(C)C
IC50 [1]: 3 nM

CC(=O)N[C@H](C(=O)N[C@H](C(=O)N[C@@H](Cc1ccccc1)C(O)[C@H](Cc1ccccc1)NC(=O)[C@H](NC(=O)[C@H](NC(C)=O)C(C)C)C(C)C)C(C)C)C(C)C (some centres undefined)
IC50 [1]: 10 nM

CC(C)[C@H](NC(=O)OCc1ccccc1)C(=O)N[C@@H](Cc1ccccc1)[C@@H](O)[C@@H](O)[C@H](Cc1ccccc1)NC(=O)[C@H](NC(=O)OCc1ccccc1)C(C)C
CC50 (H9 [2]): 60000 nM
CC50 (MT4 [3]): > 100000 nM
IC50 [4]: 0.22 nM
IC50 (H9 [5]): 20 nM
IC50 (MT4 [6]): 16 nM

CC(C)[C@H](NC(=O)OCc1ccccc1)C(=O)N[C@@H](Cc1ccccc1)[C@@H](O)[C@H](O)[C@H](Cc1ccccc1)NC(=O)[C@H](NC(=O)OCc1ccccc1)C(C)C
CC50 (H9 [2]): 10000 nM
IC50 [1]: 0.22 nM
CC50 (MT4 [3]): > 100000 nM
IC50 (H9 [5]): 20 nM
IC50 (MT4 [6]): 80 nM

CC(=O)N[C@@H](Cc1ccccc1)C(O)[C@H](Cc1ccccc1)NC(C)=O
IC50 [1]: > 10000 nM

CC(C)(C)OC(=O)N[C@@H](Cc1ccccc1)[C@H](O)[C@@H](O)[C@H](Cc1ccccc1)NC(=O)OC(C)(C)C
IC50 [1]: 280 nM

CC(C)(C)OC(=O)N[C@@H](Cc1ccccc1)[C@@H](O)[C@H](O)[C@H](Cc1ccccc1)NC(=O)OC(C)(C)C
IC50 [1]: 40 nM

CC(C)(C)OC(=O)N[C@@H](Cc1ccccc1)[C@H](O)[C@H](O)[C@H](Cc1ccccc1)NC(=O)OC(C)(C)C
IC50 [1]: 12 nM

CC(C)[C@H](NC(=O)OCc1ccccc1)C(=O)N[C@@H](Cc1ccccc1)[C@H](O)[C@@H](O)[C@H](Cc1ccccc1)NC(=O)[C@H](NC(=O)OCc1ccccc1)C(C)C
CC50 (H9 [2]): > 100000 nM
CC50 (MT4 [3]): > 100000 nM
IC50 [4]: 0.38 nM
IC50 (H9 [5]): 60 nM
IC50 (MT4 [6]): 150 nM

CC(C)C[C@H](NC(=O)OCc1ccccc1)C(=O)N[C@@H](Cc1ccccc1)C(O)[C@H](Cc1ccccc1)NC(=O)[C@@H](CC(C)C)NC(=O)OCc1ccccc1 (some centres undefined)
IC50 [1]: > 100 nM

CC[C@H](C)[C@H](NC(=O)OCc1ccccc1)C(=O)N[C@@H](Cc1ccccc1)C(O)[C@H](Cc1ccccc1)NC(=O)[C@H](NC(=O)OCc1ccccc1)[C@@H](C)CC (some centres undefined)
IC50 [1]: 4.9 nM

CC(=O)N[C@H](C(=O)N[C@@H](Cc1ccccc1)C(O)[C@H](Cc1ccccc1)NC(=O)[C@@H](NC(C)=O)C(C)C)C(C)C
IC50 [1]: 12 nM
